# According to ChEMBL document CHEMBL1131187, “Synthesis, activity, and molecular modeling of new 2, 4-dioxo-5-(naphthylmethylene)-3-thiazolidineacetic acids and 2-thioxo analogues as potent aldose reductase inhibitors” (J Med Chem, 1998):
# pIC50: −log10 of the molar value.
# Biological target: Aldo-keto reductase family 1 member B1 (Bos taurus, UniProt P16116)
# Experiment: Evaluated in vitro for the inhibition of Aldose reductase.
# Type: functional
# Outline: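 Partially purified enzyme from beef lenses homogenized in 96 mM phosphate buffer pH 6.2 at 4 °C; supernatant after 1 h centrifugation at 4 °C. Assay at 37 °C in 96 mM phosphate pH 6.2 with NADPH (0.18 mM) and DL-glyceraldehyde (1 mM). Reaction started with NADPH; A340 decrease followed. Blanks included. Four concentrations, five measures each; IC50 by linear regression of % inhibition vs log concentration.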
row,pIC50,Structure (SMILES)
1,6.89,COc1cc2ccccc2cc1/C=C1\SC(=O)N(CC(=O)O)C1=O
2,7.82,O=C(O)CN1C(=O)/C(=C/c2cc3ccccc3cc2Br)SC1=S
3,6.57,O=C(O)CN1C(=O)S/C(=C\c2ccc3ccccc3c2)C1=O
4,7.00,COc1ccc2cc(/C=C3\SC(=O)N(CC(=O)O)C3=O)ccc2c1
5,7.10,O=C(O)CN1C(=O)/C(=C/c2ccc3ccccc3c2[N+](=O)[O-])SC1=S
6,8.15,O=C(O)Cc1nn(Cc2ccc(Br)cc2F)c(=O)c2ccccc12 [PONALRESTAT]
7,7.02,O=C(O)CN1C(=O)/C(=C/c2ccc3ccccc3c2)SC1=S
8,7.17,COc1ccc2cc(/C=C3\SC(=S)N(CC(=O)O)C3=O)ccc2c1
9,7.32,O=C(O)CN1C(=O)S/C(=C\c2cc3ccccc3cc2Cl)C1=O
10,6.82,COc1c(/C=C2\SC(=O)N(CC(=O)O)C2=O)ccc2ccccc12
11,7.70,COc1cc2ccccc2cc1/C=C1\SC(=S)N(CC(=O)O)C1=O
12,6.82,O=C(O)CN1C(=O)S/C(=C\c2cc3ccccc3cc2Br)C1=O
13,8.05,COc1c(/C=C2\SC(=S)N(CC(=O)O)C2=O)ccc2ccccc12
14,7.96,O=C(O)CN1C(=O)/C(=C/c2ccc3ccccc3c2Br)SC1=S
15,7.29,O=C(O)CN1C(=O)S/C(=C\c2ccc3ccccc3c2Br)C1=O
